STAT1 inh – STAT1 signaling inhibitors, primary screen, cell-based, HTS, luciferase reporter. inhibition, % at 5.5 µM. NIH 3T3 STAT1-luciferase reporter, IFN-gamma, luminescence. 200,000 tested, 0.35% active;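 active = inhibition above a set limit, the mean inhibition across all tested compounds plus 3 SD, cut at about 34% in these data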;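 note: 0% = IFN-gamma with DMSO and 100% = IFN-gamma with 300 µM nifuroxazide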
STAT1 activator – STAT1 signaling activators, primary screen, cell-based, HTS, luciferase reporter. NIH 3T3 STAT1-luciferase reporter, IFN-gamma, luminescence; 100% = IFN-gamma alone, no compound. activation (% of control), % at 5.5 µM. 200,000 tested, 2.6% active. AID 932, 2007;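 active = activation above the screen-wide mean activation plus 3 SD, cut at about 130% in these data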;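 note: raw ratio to IFN-gamma control signal so 100% means no change and 0% no light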
NF-kB expr up – activators of NF-kB expression in neurons, primary screen, cell-based, HTS; human neuronal cells, NF-kB reporter expression; hits give high values; fold change at 12.5 µM; 190,000 tested, 1.6% active; AID 1239, 2008; in the data active = fold change above about 3.3
Pf gamet viab – late stage P. falciparum gametocyte viability inhibitors, primary screen, ATP luminescence, HTS | P. falciparum stage V gametocytes, 24 h | inhibition, % at 10.9 µM | 150,000 tested, 0.065% active;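 active = inhibition above the mean plus 3 SD of compounds within the control limits, set per campaign, cut at about 38% in these data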;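 note: 0% = DMSO wells and 100% = medium only without gametocytes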
APP 5'UTR act – activators of APP 5'UTR luciferase reporter, primary screen, SH-SY5Y cells | SH-SY5Y APP 5'UTR luciferase reporter, luminescence; zero percent = DMSO vehicle wells | activation, % at 2 µM | 190,000 tested, 1% active;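 active = activation above a set limit, based on mean plus 3 SD of controls, cut at about 140% in these data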
STAT3 act – IL-6 driven STAT3 reporter potentiators, primary screen, U3A cells, luciferase, luminescence, MLSCN library. IL-6 STAT3-luciferase reporter; 100% = signal with IL-6 EC80 alone. activation (% of control), % at 5.6 µM. 190,000 tested, 0.91% active. AID 871, 2007;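 active = activation above the screen-wide mean of compound activation plus 3 SD, cut at about 130% in these data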;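 note: 0% = background luminescence of wells with medium and substrate only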
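Detection: reporter luminescence signal / Assay system: STAT1-lacking human U3A cells, STAT3 luciferase reporter / Incubation: compound pre-incubation 1 h before IL-6, then 6 h stimulation at 37 °C / Control set: IL-6-only high control / Read-out: % activation relative to IL-6 control / Probe or stimulus: Interleukin-6, 33 ng/mL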
Numbers without * were called inactive; · = no result given. In the library only some 3.9% were active in any assay of this set; here they are far more common.

SMILES	STAT1 inh	STAT1 activator	NF-kB expr up	Pf gamet viab	APP 5'UTR act	STAT3 act
Cc1[nH]c2ccccc2c1/C=N/NC(=O)CCC(=O)Nc1ccccc1	-3	100	0.92	10	16	115
O=c1[nH]c(-c2ccco2)nc2sc3c(c12)CCCC3	-55	149*	5.8*	3	154*	95
CC(C)(C)NC(=O)CN(Cc1ccc2c(c1)OCO2)C(=O)CNC(=O)c1cccs1	5	95	1.2	·	0	102
CCc1ccc(-c2ccc(C(=O)C(F)(F)F)[nH]2)cc1	-26	124	4.5*	·	179*	106
CCn1c(/C=C2/C(=O)N(C)c3ccccc32)nc2ccccc2c1=O	0	100	0.39	15	-2	122
C=CCn1c(N)c(C(=O)Nc2ccc(C)cc2)sc1=S	-34	131*	1.8	21	-8	89
N=C1SCC(=O)N1c1nc(-c2ccccc2)cs1	-55	150*	1.6	·	-7	98
O=C(Cc1cccs1)Nc1nc2c(s1)CCCC2	-34	131*	6.1*	·	80	91
COc1ccc(NC(=O)c2ccco2)c([N+](=O)[O-])c1	-41	138*	2.5	7	49	92
Cc1ccc(CN2C(=O)N/C(=C/c3ccc4c(c3)n(C)c(=O)n4C)C2=O)cc1	32	70	1.4	·	-24	69
Cc1ccc(NC(=O)c2ocnc2C)cc1Cl	-49	145*	2.7	·	73	91
CC(=O)C[C@H](O)CC(=O)[C@H]1OC(=O)CCCCCCCCc2ccccc21	·	·	·	21	·	·
Fc1ccc(N/N=C/c2ccncc2)c(F)c1	-32	129*	1.7	10	25	92
N#Cc1ccc(NC(=O)CCc2nc3ccccc3s2)cc1	-5	104	1.1	·	11	104
Cc1cc(/C=C2\NC(=O)N(Cc3ccc(Cl)cc3)C2=O)c(C)n1C	6	94	1.2	11	4	139*
CS(=O)(=O)N1CCN(c2ccc(NC(=O)c3ccc(Br)o3)cc2)CC1	-33	130*	1.9	·	27	99
CCCCOc1ccc(C(=O)NCCc2cccs2)cc1	-40	134*	2.5	·	53	110
Nc1ccccc1C#Cc1ccccc1	-52	146*	8.7*	-22	119	97
COc1ccc(C(=O)COc2ccc(C)cc2NC(C)=O)cc1	·	·	·	20	·	·
COc1ccc(N2CCN(C(=O)CSc3nc4[nH]ncc4c(=O)n3-c3ccc(Br)cc3)CC2)cc1	20	80	3.3*	·	-2	98
CCOC(=O)/C(=C\c1ccc(OC(F)F)cc1)C1=Nn2c(nnc2-c2ccc(Cl)cc2)SC1	5	96	8.3*	·	-34	98
CC(C)NC(=O)COC(=O)c1ccccc1C(=O)c1ccccc1	3	99	1.2	28	5	105
COc1ccc(C(=O)Nc2cccc(N(C)S(C)(=O)=O)c2)cc1OC	-18	115	1.7	·	27	108
O=C(Nc1nc2ccc(Cl)cc2s1)C1CCCO1 (stereo not given)	-48	144*	4.6*	·	102	90
Cc1cc(NC(=O)Nc2cccc(C)c2C)no1	-3	103	0.8	13	0	82
SMILES	STAT1 inh	STAT1 activator	NF-kB expr up	Pf gamet viab	APP 5'UTR act	STAT3 act
O=C(Oc1ccc(-c2cnc3ccccc3n2)cc1)c1ccc(Cl)c([N+](=O)[O-])c1	-27	125	1.8	·	138*	98
COC(=O)N/N=C(/c1ccccc1)C1CCCCC1	3	96	5.6*	·	5	99
CCn1cc(Cl)c(C(=O)Nc2ccc3c(c2)OCCO3)n1	-8	106	4.1*	8	137*	70
O=C(N/N=C/c1cn(-c2ccccc2)nc1-c1cc2ccccc2o1)c1ccncc1	-46	144*	2.6	6	188*	115
Cc1c(C(=O)NC(=S)NCC(C)C)oc2ccccc12	1	99	1.8	5	46	102
Cc1cc(C)c(S(=O)(=O)c2ccccc2)c(N2CCOCC2)n1	2	97	1.4	·	-6	108
O=C(Nc1nccs1)c1cc2c(s1)-c1ccccc1OC2	-51	146*	2.3	·	96	96
COC(=O)C1=C(C)N(CCc2cc(OC)c(OC)c(OC)c2)C(=O)N[C@H]1c1ccccc1	·	·	·	21	·	·
O=C1/C(=C\c2ccc([N+](=O)[O-])cc2)CCc2ccccc21	0	100	1.3	-32	136*	105
O=C(Nc1nc2ccccc2[nH]1)c1ccc(F)cc1	-3	103	2.7	·	107	39
Cc1sc(NC(=O)c2ccc(Br)s2)c(C(N)=O)c1C	-49	146*	5.2*	·	108	185*
O=c1cc(CN2CCCc3ccccc32)nc2sccn12	0	100	1.1	-7	11	124
O=C(CN1C(=O)C2C3CC(C(Br)C3Br)C2C1=O)N1CCN(Cc2ccccc2)CC1 (stereo not given)	·	·	·	4	·	·
CC(CC(=O)N1CCc2ccccc21)c1ccccc1 (stereo not given)	-8	106	1.4	-2	·	92
CCOC(=O)CC(NC(=O)c1ccc(C)cc1)c1ccc(OC)cc1 (stereo not given)	-10	108	1.6	·	1	102
Cc1nnc(NC(=O)Cn2nc(C)c3ccccc3c2=O)s1	-15	115	0.96	-9	28	101
CCN(CC)S(=O)(=O)c1cc(NC(=O)CSc2nc3c(cc2C#N)C(=O)CC(C)(C)C3)ccc1C	-9	108	0.79	·	-1	108
CCOC(=O)c1ccc(N/C=C/C(=O)c2ccco2)cc1	-22	121	5.2*	·	126	67
Cc1ccc(NC(=O)c2ccc(C)cc2)cc1	·	·	·	-4	·	·
Cc1cccnc1NC(=S)NCCc1ccccc1	-35	130*	2.1	16	62	92
CC1(C)CC(=O)C(N=Nc2ccc(-c3ccccc3)cc2)=C(O)C1	-4	105	2.3	16	137*	91
CCCCS(=O)(=O)N1CCCC(C(=O)Oc2ccc(Cl)cc2)C1 (stereo not given)	·	·	·	4	·	·
Cc1cccc2nc(CSc3nnc4ccccn34)cn12	-40	137*	2.7	19	94	107
Cc1nn(-c2nc3ccccc3[nH]2)c(=O)c2ccccc12	97*	9	0.29	61*	-74	8
CC(=O)c1ccc(S(=O)(=O)N(Cc2cc3cc4c(cc3[nH]c2=O)OCCO4)CC2CCCO2)cc1 (stereo not given)	-32	129*	1.6	·	26	109
Cc1occc1C(=O)N/N=C/C(Br)=C/c1ccccc1	-54	148*	6.4*	·	155*	81
Cc1ccc(COn2c(-c3ccc(Cl)cc3)nc3ccc([N+](=O)[O-])cc32)cc1	-38	135*	5.3*	2	·	104
Cc1cc(Cl)ccc1Nc1ncccc1C(N)=O	-34	130*	2.1	·	41	105
CCCCCOC(=O)c1[nH]c2c(c1C)C(=O)CC(c1ccco1)C2 (stereo not given)	-2	102	5.2*	·	-95	121
Oc1ccccc1NCC(O)Cn1ccc2ccccc21 (stereo not given)	-2	102	0.91	-14	12	135*
